Assay results reported in PMC9069315 (Acta Pharmaceutica Sinica. B, 2021).
Numbering of substitutions follows the chain as printed. Values joined by “and” are separate entries in the source; they are usually repeats but may differ in a detail not shown here. Identical values can stand only once.

How the values were obtained:
[1] = Biodistribution in male ICR mice; format: in vivo, mouse; conditions: i.v.
Summary of the method: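 Male ICR mice (20 ± 2 g, 4–5 weeks) received the radiotracer, and tissues were sampled at the listed times after injection. Uptake is given as percentage of injected dose per gram of tissue (% ID/g), as means ± SD, n = 5.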

σ2 receptor [2] = molecular target: T1, σ2 receptor (Rattus norvegicus, UniProt Q5U3Y7); experiment: Micro-PET/CT imaging in Sprague-Dawley rats; format: in vivo; conditions: SD rats, CM398 10 μmol/kg 5 min before tracer, after 30 min
T1 sequence (Q5U3Y7 1-176): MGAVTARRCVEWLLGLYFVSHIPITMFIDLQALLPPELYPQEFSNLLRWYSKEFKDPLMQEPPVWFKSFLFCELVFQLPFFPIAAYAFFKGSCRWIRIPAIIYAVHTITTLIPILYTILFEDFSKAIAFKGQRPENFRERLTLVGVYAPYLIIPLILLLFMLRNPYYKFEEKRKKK
Summary of the method: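 Male SD rats (200 ± 10 g, 6–7 weeks) were injected intravenously with radiotracer, and a dynamic 120-min micro-PET/CT scan followed. Scans were run at baseline or with CM398 (10 μmol/kg) blocking. Whole-brain and regional time–activity curves were expressed as SUV, n = 3 per condition for whole brain; images were summed over 30–45 min.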

[3] = In vivo metabolic stability in ICR mice; design: species or system mouse; conditions: 30 min after injection, radio-HPLC
Summary of the method: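 ICR mice were injected with radiotracer (0.2 mL, 33.3 MBq). Brain and pancreas were dissected at 30 min, processed, and analysed by radio-HPLC for the intact-tracer fraction versus radioactive metabolites.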

P-glycoprotein (P-gp) = P-glycoprotein (P-gp) (Mus musculus, UniProt P21447); experiment: Effect of P-gp on brain uptake; format: in vivo; conditions: male ICR mice
Sequence of P-glycoprotein (P-gp) (P21447 whole entry): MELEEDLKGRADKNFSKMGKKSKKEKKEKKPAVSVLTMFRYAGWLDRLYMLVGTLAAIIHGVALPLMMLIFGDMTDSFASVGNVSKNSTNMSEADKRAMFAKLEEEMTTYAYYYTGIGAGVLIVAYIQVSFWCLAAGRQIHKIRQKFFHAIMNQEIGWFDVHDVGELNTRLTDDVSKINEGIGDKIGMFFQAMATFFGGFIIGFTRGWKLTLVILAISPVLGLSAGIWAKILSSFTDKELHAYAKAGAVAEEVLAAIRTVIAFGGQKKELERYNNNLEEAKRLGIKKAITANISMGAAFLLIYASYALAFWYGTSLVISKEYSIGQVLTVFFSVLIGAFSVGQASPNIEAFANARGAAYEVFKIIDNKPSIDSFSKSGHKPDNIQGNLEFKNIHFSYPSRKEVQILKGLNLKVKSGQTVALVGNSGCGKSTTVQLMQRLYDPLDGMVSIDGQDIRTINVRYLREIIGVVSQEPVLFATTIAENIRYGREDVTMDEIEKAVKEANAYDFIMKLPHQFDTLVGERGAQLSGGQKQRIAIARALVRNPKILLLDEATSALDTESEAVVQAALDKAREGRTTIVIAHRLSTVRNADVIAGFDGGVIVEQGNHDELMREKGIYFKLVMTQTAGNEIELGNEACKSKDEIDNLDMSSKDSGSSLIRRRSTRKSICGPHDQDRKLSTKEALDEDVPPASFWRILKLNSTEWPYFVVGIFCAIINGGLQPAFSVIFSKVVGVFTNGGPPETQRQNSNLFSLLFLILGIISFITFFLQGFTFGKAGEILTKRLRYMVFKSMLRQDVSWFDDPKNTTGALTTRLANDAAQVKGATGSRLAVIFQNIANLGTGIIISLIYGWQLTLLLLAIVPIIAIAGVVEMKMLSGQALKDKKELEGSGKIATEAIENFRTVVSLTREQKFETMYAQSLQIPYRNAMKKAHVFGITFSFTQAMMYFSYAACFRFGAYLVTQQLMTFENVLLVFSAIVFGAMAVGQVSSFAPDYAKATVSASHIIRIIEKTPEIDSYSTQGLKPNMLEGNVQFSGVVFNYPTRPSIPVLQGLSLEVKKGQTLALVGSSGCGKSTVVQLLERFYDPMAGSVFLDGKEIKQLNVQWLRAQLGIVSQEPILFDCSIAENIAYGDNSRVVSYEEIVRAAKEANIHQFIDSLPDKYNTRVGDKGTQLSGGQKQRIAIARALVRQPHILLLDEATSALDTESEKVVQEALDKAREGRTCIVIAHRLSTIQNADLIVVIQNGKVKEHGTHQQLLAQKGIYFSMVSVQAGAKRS
Summary of the method: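 Male ICR mice (20 ± 2 g, 4–5 weeks) were given the P-gp inhibitor cyclosporine A 60 min before the radioligand. Radioactivity in brain and blood was measured and the brain-to-blood ratio derived, n = 5–8 per group, means ± SD. Groups were compared by independent two-tailed Student's t test.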

σ2 receptors [4] = molecular target: T2, σ2 receptors (Mus musculus, UniProt Q8VD00); experiment: Ex vivo autoradiography in mouse brain; conditions: baseline, 30 min p.i., male ICR mice
T2 sequence (Q8VD00 1-176): T1 sequence (Q5U3Y7 1-176) with V4L, T5A, M26L, L33V, F71L, V105A, I118L, I127V, N136S, F169Y

[5] = In vitro stability in saline and mouse serum; format: in vitro ADME; conditions: 2 h
σ2 receptor [6] = molecular target: T1, σ2 receptor; conditions: cited from earlier work
σ2 receptors [7] = molecular target: T2, σ2 receptors; experiment: Blocking experiments in male ICR mice; format: in vivo; conditions: 30 min p.i.
Summary of the method: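 Male ICR mice (20 ± 2 g, 4–5 weeks) were pre-dosed 5 min before about 280 kBq of radiotracer, with either unlabeled compound (0.1 mL, 3 μmol/kg) or CM398 (0.1 mL; 3, 5, 10 or 20 μmol/kg). Tissues were taken at 30 min p.i. Brain uptake (% ID/g) and brain-to-blood ratio were compared with unblocked controls.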

[8] = cyclosporine A 60 min before tracer, 2 min p.i., P < 0.05
[9] = CM398 5 μmol/kg 5 min before tracer
[10] = unlabeled compound 3 μmol/kg 5 min before tracer

COc1cc2c(cc1OC)CN(CCCCn1ccc3c(OCC[18F])cccc31)C2 [[^18F]9, 1-(4-(5,6-dimethoxyisoindolin-2-yl)butyl)-4-(2-[^18F]fluoroethoxy)-1H-indole]
Blood uptake ([1]; 2 min p.i.): 2.39 ± 0.36 % ID/g
Bone uptake ([1]; 2 min p.i.): 2.59 ± 0.66 % ID/g
Brain uptake ([1]; 2 min p.i.): 4.44 ± 0.59 % ID/g
Brain/Blood ratio ([1]; 2 min p.i.): 1.87 ± 0.13
Heart uptake ([1]; 2 min p.i.): 21.57 ± 1.58 % ID/g
Kidney uptake ([1]; 2 min p.i.): 18.89 ± 2.48 % ID/g
Liver uptake ([1]; 2 min p.i.): 3.24 ± 0.67 % ID/g
Lung uptake ([1]; 2 min p.i.): 108.47 ± 20.11 % ID/g
Muscle uptake ([1]; 2 min p.i.): 4.38 ± 0.99 % ID/g
Pancreas uptake ([1]; 2 min p.i.): 8.74 ± 0.29 % ID/g
Small intestine uptake ([1]; 2 min p.i.): 6.21 ± 0.81 % ID/organ
Spleen uptake ([1]; 2 min p.i.): 5.01 ± 1.80 % ID/g
Stomach uptake ([1]; 2 min p.i.): 1.21 ± 0.14 % ID/organ
Blood uptake ([1]; 15 min p.i.): 0.70 ± 0.08 % ID/g
Bone uptake ([1]; 15 min p.i.): 3.02 ± 0.45 % ID/g
Brain uptake ([1]; 15 min p.i.): 4.95 ± 0.36 % ID/g
Brain/Blood ratio ([1]; 15 min p.i.): 7.2 and 7.21 ± 1.36
Heart uptake ([1]; 15 min p.i.): 11.23 ± 0.91 % ID/g
Kidney uptake ([1]; 15 min p.i.): 18.40 ± 2.45 % ID/g
Liver uptake ([1]; 15 min p.i.): 6.13 ± 0.94 % ID/g
Lung uptake ([1]; 15 min p.i.): 36.37 ± 6.47 % ID/g
Muscle uptake ([1]; 15 min p.i.): 3.74 ± 0.33 % ID/g
Pancreas uptake ([1]; 15 min p.i.): 12.75 ± 2.12 % ID/g
Small intestine uptake ([1]; 15 min p.i.): 7.27 ± 0.88 % ID/organ
Spleen uptake ([1]; 15 min p.i.): 7.51 ± 1.17 % ID/g
Stomach uptake ([1]; 15 min p.i.): 1.52 ± 0.19 % ID/organ
Blood uptake ([1]; 30 min p.i.): 0.48 ± 0.08 % ID/g
Bone uptake ([1]; 30 min p.i.): 4.50 ± 0.38 % ID/g
Brain uptake ([1]; 30 min p.i.): 5.04 ± 0.67 % ID/g
Brain/Blood ratio ([1]; 30 min p.i.): 10.6 and 10.57 ± 1.86 and 10.57
Heart uptake ([1]; 30 min p.i.): 7.55 ± 1.30 % ID/g
Kidney uptake ([1]; 30 min p.i.): 20.61 ± 1.80 % ID/g
Liver uptake ([1]; 30 min p.i.): 8.69 ± 0.44 % ID/g
Lung uptake ([1]; 30 min p.i.): 17.93 ± 2.42 % ID/g
Muscle uptake ([1]; 30 min p.i.): 3.90 ± 0.23 % ID/g
Pancreas uptake ([1]; 30 min p.i.): 18.93 ± 2.95 % ID/g
Small intestine uptake ([1]; 30 min p.i.): 10.80 ± 0.36 % ID/organ
Spleen uptake ([1]; 30 min p.i.): 9.93 ± 1.43 % ID/g
Stomach uptake ([1]; 30 min p.i.): 1.54 ± 0.20 % ID/organ
Blood uptake ([1]; 60 min p.i.): 0.42 ± 0.05 % ID/g
Bone uptake ([1]; 60 min p.i.): 4.64 ± 1.57 % ID/g
Brain uptake ([1]; 60 min p.i.): 4.43 ± 0.39 % ID/g
Brain/Blood ratio ([1]; 60 min p.i.): 10.6 and 10.56 ± 0.83
Heart uptake ([1]; 60 min p.i.): 3.49 ± 0.62 % ID/g
Kidney uptake ([1]; 60 min p.i.): 17.40 ± 3.97 % ID/g
Liver uptake ([1]; 60 min p.i.): 10.97 ± 0.95 % ID/g
Lung uptake ([1]; 60 min p.i.): 9.95 ± 1.62 % ID/g
Muscle uptake ([1]; 60 min p.i.): 3.01 ± 0.51 % ID/g
Pancreas uptake ([1]; 60 min p.i.): 22.66 ± 3.36 % ID/g
Small intestine uptake ([1]; 60 min p.i.): 10.73 ± 1.27 % ID/organ
Spleen uptake ([1]; 60 min p.i.): 11.35 ± 2.85 % ID/g
Stomach uptake ([1]; 60 min p.i.): 1.39 ± 0.27 % ID/organ
Blood uptake ([1]; 120 min p.i.): 0.42 ± 0.03 % ID/g
Bone uptake ([1]; 120 min p.i.): 5.57 ± 0.53 % ID/g
Brain uptake ([1]; 120 min p.i.): 3.41 ± 0.13 % ID/g
Brain/Blood ratio ([1]; 120 min p.i.): 8.11 ± 0.37
Heart uptake ([1]; 120 min p.i.): 2.76 ± 0.41 % ID/g
Kidney uptake ([1]; 120 min p.i.): 12.36 ± 0.81 % ID/g
Liver uptake ([1]; 120 min p.i.): 11.9 ± 1.52 % ID/g
Lung uptake ([1]; 120 min p.i.): 7.53 ± 1.07 % ID/g
Muscle uptake ([1]; 120 min p.i.): 3.01 ± 0.27 % ID/g
Pancreas uptake ([1]; 120 min p.i.): 24.21 ± 1.57 % ID/g
Small intestine uptake ([1]; 120 min p.i.): 10.88 ± 0.38 % ID/organ
Spleen uptake ([1]; 120 min p.i.): 10.51 ± 0.37 % ID/g
Stomach uptake ([1]; 120 min p.i.): 1.22 ± 0.13 % ID/organ
Reduction of radiotracer accumulation in the whole-brain (micro-PET) (σ2 receptor [2]): > 60%
Parent compound fraction of radioactivity in brain [3]: ≥ 95%
Parent compound fraction of radioactivity in pancreas ([3]; n = 3): ~10%
P-gp substrate (P-glycoprotein (P-gp); cyclosporine A 50 mg/kg 60 min before tracer, 50 mg/kg): moderate P-gp substrates and moderate P-gp substrate and Yes
Increase in brain-to-blood ratio with cyclosporine A (P-glycoprotein (P-gp); [8]): 35%
Increase in initial brain uptake with cyclosporine A (P-glycoprotein (P-gp); [8]): 49%
Change in blood uptake with cyclosporine A (P-glycoprotein (P-gp); cyclosporine A 60 min before tracer, 2 min p.i., P > 0.05): slight increase without significance
Radioactivity distribution in the mouse brain (ex vivo autoradiography) (σ2 receptors [4]): widely and heterogeneously distributed
RCP after incubation (in vitro stability) ([5]; mouse serum, 37 °C): > 99%
RCP after incubation (in vitro stability) ([5]; saline, ambient temperature): > 99%
Ki (σ2 receptor [6]; read-out: Ki (σ2)): 1.79 ± 0.86 nM
Ki (σ1)/Ki (σ2) (σ2 receptor [6]; subtype selectivity): 207
Blocking effect of CM398 (5 μmol/kg), Brain (σ2 receptors [7]; [9]): 39%
Blocking effect of CM398 (5 μmol/kg), Brain/Blood (σ2 receptors [7]; [9]): 75%
Self-blocking effect, Brain (σ2 receptors [7]; [10]): 58%
Self-blocking effect, Brain/Blood (σ2 receptors [7]; [10]): 90%
